Most compounds without a hit are left out; they make up all but 2.9% or so of the library.
S100A4 MyoIIA = inhibitors of S100A4-myosin IIA peptide binding, primary screen, biochemical, fluorescence polarization, TAMRA-MyoIIA peptide. inhibition, % at 10.7 µM. AID 652163, 2013. Protein S100-A4 (Homo sapiens), P26447. hit rate 0.14% among 360,000;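 active means mean inhibition of at least 70% across replicates, with every replicate also reaching that level; inconclusive means mean inhibition reaches 70% but some replicates fall short; inactive means mean inhibition below 70%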
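Material: human S100A4 monomer with TAMRA-labelled myosin IIA peptide; buffer or medium: HEPES pH 7.2 with CaCl2, KCl, NaCl, DTT, Triton; compound dosing: one concentration per compound; schedule: 5 min incubation before reading; benchmarks: neutral control DMSO, positive control TFP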
CAL PDZ FP-1 = CAL PDZ peptide-binding inhibitors, primary screen, biochemical, fluorescence polarization, Cer-tagged CAL PDZ, HTS | inhibition, % at 20 µM | Golgi-associated PDZ and coiled-coil motif-containing protein (Homo sapiens), Q9HD26 | purified CAL PDZ, TMR-peptide fluorescence polarization, 1 h | hit rate 0.02% among 330,000;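 active means highest replicate inhibition of at least 40%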
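material = purified tagged CAL PDZ domain construct (CerCALP) | buffer or medium = sodium phosphate/NaCl buffer pH 7.4 with TCEP, IgG, Thesit | reagent = TMR-labelled reporter peptide T*-PRC34 bound in PDZ groove | incubation = 1 h room-temperature incubation prior to read | measured by = fluorescence polarization (mP) | evaluation = percent inhibition from loss of millipolarization | control set = unlabelled peptide and DMSO controls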
ERAP1 inh = human ERAP1 aminopeptidase inhibitors, primary screen, biochemical, single point, plate reader | AID 652197, 2013 | recombinant ERAP1, Leu-AMC fluorescence, 60 min | inhibition, % at 10.7 µM | hit rate 0.15% among 340,000;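 active means mean replicate inhibition of at least 30%, or all replicates individually reaching that 30% level; inactive means mean below 30% and not every replicate reaching it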
Target sequence (Q9NZ08 whole entry, looked up): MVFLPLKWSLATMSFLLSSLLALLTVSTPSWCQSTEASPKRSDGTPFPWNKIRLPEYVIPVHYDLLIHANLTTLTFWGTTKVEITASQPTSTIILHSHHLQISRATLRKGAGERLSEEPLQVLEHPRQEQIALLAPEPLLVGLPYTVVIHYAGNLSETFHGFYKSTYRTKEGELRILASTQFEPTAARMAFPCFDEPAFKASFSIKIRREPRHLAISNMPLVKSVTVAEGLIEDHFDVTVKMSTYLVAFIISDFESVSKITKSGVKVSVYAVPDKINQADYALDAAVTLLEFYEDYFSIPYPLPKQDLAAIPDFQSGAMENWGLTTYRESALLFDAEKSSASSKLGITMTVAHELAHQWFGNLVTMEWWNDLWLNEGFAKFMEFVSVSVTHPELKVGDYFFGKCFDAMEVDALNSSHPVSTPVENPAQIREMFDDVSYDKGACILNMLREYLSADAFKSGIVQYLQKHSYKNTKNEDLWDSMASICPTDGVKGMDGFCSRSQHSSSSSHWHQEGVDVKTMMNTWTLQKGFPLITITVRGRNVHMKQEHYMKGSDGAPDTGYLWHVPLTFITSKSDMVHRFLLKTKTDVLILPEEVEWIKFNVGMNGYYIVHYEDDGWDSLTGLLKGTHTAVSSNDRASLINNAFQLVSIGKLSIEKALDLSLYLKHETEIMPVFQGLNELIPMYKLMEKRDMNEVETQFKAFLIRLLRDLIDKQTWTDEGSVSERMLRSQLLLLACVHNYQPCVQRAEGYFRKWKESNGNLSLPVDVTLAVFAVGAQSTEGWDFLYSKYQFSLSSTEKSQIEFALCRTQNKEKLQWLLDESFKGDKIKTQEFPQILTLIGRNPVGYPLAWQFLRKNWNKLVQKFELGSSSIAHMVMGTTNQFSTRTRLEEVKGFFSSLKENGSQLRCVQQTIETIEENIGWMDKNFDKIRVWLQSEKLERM
SIRT5 block = SIRT5 desuccinylase inhibitors, primary screen, biochemical, fluorescence imaging, single point, set 5; hit rate 1.1% among 330,000; AID 652115, 2013; inhibition, % at 15 µM; Purified SirT5, succinyl-peptide AMC, trypsin-coupled fluorescence; in the data active means inhibition above about 15%; inconclusive means no clear call, values can overlap the other calls
DENV2 CPE rescue = inhibitors of DENV2 cytopathic effect, primary screen, cell-based, plate reader, single concentration | DENV2-infected cells, cytopathic effect rescue | CPE inhibition, % at 9.99 µM | hit rate 1.7% among 350,000 | AID 651640, 2012; in the data active means CPE inhibition above about 20%, passing the limit was not always enough; inconclusive means no clear call, values can overlap the other calls; tested in BHK-21 cells
CAL PDZ FP-2 = untagged CAL PDZ binding inhibitors, primary screen, biochemical, fluorescence polarization, HTS | Golgi-associated PDZ and coiled-coil motif-containing protein (Homo sapiens), Q9HD26 | purified CAL PDZ, TMR-peptide fluorescence polarization, 1 h | inhibition, % at 24.9 µM | hit rate 0.92% among 300,000 | AID 602252, 2012;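 active means mean inhibition of at least 30% with at least half of replicates also reaching 30%; inconclusive means no clear call, values can overlap the other calls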
Numbers stand for hits; – = inactive; ? = inconclusive; · = not tested or not shown.

SMILES	S100A4 MyoIIA	CAL PDZ FP-1	ERAP1 inh	SIRT5 block	DENV2 CPE rescue	CAL PDZ FP-2
COc1cccc(CN2[C@@H]3CNC[C@H]2C3c2ccc(-c3ccc(C)cc3)cc2)c1 (stereo partly specified)	–	·	·	–	–	·
CC(C)NC(=O)N(C)C[C@H]1OCCCC[C@H](C)Oc2ccc(NC(=O)Cc3ccccc3)cc2C(=O)N([C@@H](C)CO)C[C@H]1C	–	·	–	–	–	·
COc1ccc(S(=O)(=O)Nc2ccc3c(c2)C(=O)N([C@@H](C)CO)C[C@@H](C)[C@H](CN(C)S(=O)(=O)c2c(C)noc2C)OCCCC[C@H](C)O3)cc1	–	·	–	–	–	·
CC1(C)CC(NC(=O)C2CCN(S(=O)(=O)c3ccc(Cl)c(C(F)(F)F)c3)CC2)CC(C)(C)N1	–	–	–	–	–	58
O=S(=O)(c1ccc(F)cc1)N1CCCCN2[C@H](CO)[C@@H](c3ccc(-c4ccccc4F)cc3)[C@H]2C1	–	·	–	22.1	–	·
C[C@H](CO)N1C[C@H](C)[C@@H](CN(C)S(=O)(=O)c2cccs2)Oc2ccc(NC(=O)Nc3ccc4c(c3)OCO4)cc2CC1=O	·	·	·	·	–	·
CN(C)CCCNC(=O)C[C@H]1CC[C@H]2[C@H](COc3ccc(NC(=O)c4cccc(F)c4)cc3C(=O)N2C)O1	–	·	–	–	–	·
O=C(CCN1CCCCC1)NCC[C@H]1CC[C@@H](NC(=O)Cc2cccnc2)[C@H](CO)O1	·	·	·	–	·	·
CO[C@@H]1CN(C)C(=O)c2cc(NC(=O)C3CC3)ccc2OC[C@@H](C)N(Cc2ccncc2)C[C@@H]1C	–	·	–	–	–	·
CCCC1NC(=O)c2cc3ccccc3cc2-n2c1nc1ccc(F)cc1c2=O (stereo unspecified)	–	·	–	·	67	·
Cc1noc(C)c1S(=O)(=O)Nc1ccc2c(c1)C(=O)N([C@@H](C)CO)C[C@@H](C)[C@@H](CN(C)Cc1ccc(Cl)c(Cl)c1)OCCCC[C@@H](C)O2	–	·	–	17	–	·
CN(C)C1(CNC(=O)C2CCC(=O)N(CCc3ccc(Cl)cc3)C2)CCCCC1 (stereo unspecified)	–	88	–	–	–	–
Cc1noc(C)c1S(=O)(=O)Nc1cccc2c1O[C@@H](CN(C)Cc1ccncc1)[C@@H](C)CN([C@H](C)CO)C2=O	–	·	–	–	–	·
COc1ccc2[nH]cc(CCNC(=O)Cc3ccc(F)cc3)c2c1	–	–	–	–	–	78.9
COc1ccc(S(=O)(=O)Nc2ccc3c(c2)C(=O)N([C@H](C)CO)C[C@@H](C)[C@H](CN(C)S(=O)(=O)c2cccs2)OCCCC[C@H](C)O3)cc1	–	·	–	–	–	·
CC(C)CC#Cc1cnc2c(c1)C(=O)N([C@@H](C)CO)C[C@@H](C)[C@@H](CN(C)C(=O)CC1CC1)O2	–	·	–	–	–	·
O=C(C[C@@H]1C=C[C@H](NS(=O)(=O)c2ccccc2)[C@@H](CO)O1)NCc1ccncn1	–	·	–	–	–	·
COc1ccc(Cc2nnc(NC(=O)c3ccccc3Cl)s2)cc1OC	–	·	–	–	41	–
Cn1c(CNC(=O)CCNC(=O)c2cccc(Cl)c2)cc(=O)n(C)c1=O	–	–	–	–	–	43
C[C@@H]1CN([C@@H](C)CO)C(=O)Cc2cc(N(C)C)ccc2O[C@H]1CN(C)C(=O)Nc1ccc2c(c1)OCO2	–	·	–	–	30	·
COc1ccc(S(=O)(=O)N(C)C[C@@H]2OCc3ccccc3-c3ccccc3C(=O)N([C@@H](C)CO)C[C@H]2C)cc1	–	·	–	–	–	·
CCC(=O)NC[C@@H]1[C@H](c2ccc(C3=CCCC3)cc2)[C@H](CO)N1C(C)=O	–	·	–	–	–	·
O=C(NCC(c1ccco1)N1CCN(c2ccccc2F)CC1)C(=O)NC1CCCCC1 (stereo unspecified)	–	–	–	–	–	·
CN(C)CCOC(=O)NCC12CC3CC(CC(C3)C1)C2	–	–	–	21	–	–
CN(C)c1ccc(C=c2c3cc(O)ccc3n3c2cc(-c2ccccc2)[n+]3C)cc1	78.9	–	55.9	–	–	–
SMILES	S100A4 MyoIIA	CAL PDZ FP-1	ERAP1 inh	SIRT5 block	DENV2 CPE rescue	CAL PDZ FP-2
Cc1noc(C)c1S(=O)(=O)Nc1ccc2c(c1)C(=O)N([C@H](C)CO)C[C@H](C)[C@@H](CN(C)C(=O)Nc1ccccc1)OCCCC[C@@H](C)O2	–	·	–	–	–	·
Cc1cc(C(=O)Nc2cccc3c2O[C@H](CN(C)Cc2ccc(Oc4ccccc4)cc2)[C@@H](C)CN([C@H](C)CO)C3=O)n(C)n1	–	·	–	17	–	·
C[C@H](CO)N1C[C@H](C)[C@@H](CN(C)C(=O)C2CCC2)Oc2cc(-c3cncnc3)ccc2S1(=O)=O	–	·	–	–	28.7	·
C[C@H](NC(=O)[C@H]1N[C@H]2c3ccc(-c4cccnc4)c(=O)n3C[C@H]2[C@@H]1CO)c1ccccc1	–	·	–	–	117	·
CC(C)CNC(=O)NC(=O)COC(=O)COc1ccc(Cl)cc1Cl	–	–	·	–	–	45
C[C@@H]1CN([C@H](C)CO)C(=O)Cc2cc(NC(=O)Cn3cnnn3)ccc2O[C@@H]1CN(C)C(=O)Nc1ccc(C(F)(F)F)cc1	–	·	–	–	–	·
CCCCOC(=O)/C(=C\c1ccc([N+](=O)[O-])o1)NC(=O)c1ccccc1	·	·	·	·	·	41
C=C(C)CNC(=S)N/N=C/C1=CCC2CC1C2(C)C (stereo unspecified)	·	–	·	·	·	49
CC(C)C[C@H](NC(=O)c1nc[nH]c1C(=O)N1CCC(C)CC1)C(=O)OC(C)(C)C	–	–	·	·	82	–
COCCNC(=O)C[C@@H]1CC[C@@H]2[C@H](COc3ccc(NS(=O)(=O)c4ccc(Cl)cc4)cc3C(=O)N2C)O1	–	·	–	–	–	·
CN(C)C(=O)c1ccc(-c2ccc([C@H]3[C@@H](CO)N4C(=O)CN(C(=O)C5CCCC5)C[C@H]34)cc2)cc1	–	·	–	–	–	·
C[C@@H]1CN([C@H](C)CO)C(=O)c2cc(-c3ccccc3F)cnc2O[C@H]1CN(C)Cc1ccc(F)cc1	–	·	–	–	29	·
O=C(NC[C@H]1[C@@H](c2ccccc2)[C@@H](CO)N1Cc1ccccc1)c1ccccn1	–	·	–	–	–	·

High-throughput results from PubChem.
